Data from ChEMBL document CHEMBL1142278, “Efficient inhibition of iron superoxide dismutase and of Trypanosoma cruzi growth by benzo[g]phthalazine derivatives functionalized with one or two imidazole rings” (J Med Chem, 2008).

Experiments:
[1] = Toxicity in african green monkey Vero cells after 72 hrs; type: cell-based; conditions: African green monkey (Chlorocebus sabaeus)
Procedure, shortened: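 Vero cells were cultured with compound for 72 h. The cytotoxic IC50 was derived by linear regression from Kc values at 2.5, 25 and 125 µM. Results are the average of three separate determinations.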

Trypanosoma cruzi [2] = assay: Antiparasitic activity against Trypanosoma cruzi epimastigotes after 48 hrs; type: functional, organism-based
Procedure, shortened: (§1)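 Epimastigotes were cultured with compound at 2.5, 25 and 125 µM, and growth inhibition was read at 24, 48 or 72 h. IC50 was calculated by linear regression from Kc values at those concentrations. Results are the average of three separate determinations.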

Trypanosoma cruzi [3] = assay: Inhibition of Iron superoxide dismutase in Trypanosoma cruzi epimastigotes at 2.5 uM
Trypanosoma cruzi [4] = assay: Antiparasitic activity against Trypanosoma cruzi epimastigotes after 24 hrs; type: functional, organism-based; procedure, shortened: as §1
Trypanosoma cruzi [5] = assay: Inhibition of Iron superoxide dismutase in Trypanosoma cruzi epimastigotes at 25 uM
[6] = target: Superoxide dismutase [Cu-Zn] (Homo sapiens) (UniProt P00441); assay: inhibition of CuZn-SOD in human erythrocytes at 25 uM; type: cell-based
[7] = target: Superoxide dismutase [Cu-Zn] (Homo sapiens) (UniProt P00441); assay: inhibition of CuZn-SOD in human erythrocytes at 2.5 uM; type: cell-based
Trypanosoma cruzi [8] = assay: Antiparasitic activity against Trypanosoma cruzi in Vero cells assessed as reduction of infection rate at 10 uM relative to control; type: functional; parameters: scale not given: the % may be the effect or the level left
Procedure, shortened: (§2)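 Vero cells (1 × 10^5) were grown for 2 days, then infected with 1 × 10^6 T. cruzi metacyclic forms, adding compound (10 µM) at the same time. Cultures were followed over days 1–8. Read-outs were % infected cells, mean amastigotes per infected cell, and trypomastigotes in the medium, each compared with an untreated control. Values are means of three separate experiments.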

Trypanosoma cruzi [9] = assay: Inhibition of Iron superoxide dismutase in Trypanosoma cruzi epimastigotes at 125 uM
Trypanosoma cruzi [10] = assay: Antiparasitic activity against Trypanosoma cruzi epimastigotes after 72 hrs; type: functional, organism-based; procedure, shortened: as §1
[11] = target: Superoxide dismutase [Cu-Zn] (Homo sapiens) (UniProt P00441); assay: inhibition of CuZn-SOD in human erythrocytes at 125 uM; type: cell-based
Trypanosoma cruzi [12] = assay: Antiparasitic activity against Trypanosoma cruzi in Vero cells assessed as reduction of amastigotes at 10 uM on day 8 relative to control; type: functional; parameters: scale not given: the % may be the effect or the level left; procedure, shortened: as §2
Trypanosoma cruzi [13] = assay: Antiparasitic activity against Trypanosoma cruzi in Vero cells assessed as reduction of trypomastigotes at 10 uM on day 8 relative to control; type: functional; parameters: scale not given: the % may be the effect or the level left; procedure, shortened: as §2

Superoxide dismutase [Cu-Zn] (Homo sapiens), sequence (P00441 whole entry): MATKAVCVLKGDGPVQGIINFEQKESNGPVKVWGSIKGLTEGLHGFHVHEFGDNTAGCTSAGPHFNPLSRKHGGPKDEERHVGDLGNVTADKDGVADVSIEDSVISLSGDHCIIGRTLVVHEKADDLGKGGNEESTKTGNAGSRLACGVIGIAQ

c1ccc2cc3c(NCCc4cnc[nH]4)nnc(NCCc4cnc[nH]4)c3cc2c1
IC50 at 72 h [1]: 88.7 µM

c1ccc2cc3c(NCCc4c[nH]cn4)nnc(NCCc4c[nH]cn4)c3cc2c1
IC50 (Trypanosoma cruzi [2]): 35.1 µM
inhibition (Trypanosoma cruzi [3]): 46%
IC50 (Trypanosoma cruzi [4]): 61.1 µM
inhibition (Trypanosoma cruzi [5]): 53%
inhibition [6]: 5%
inhibition [7]: 0%
Activity (Trypanosoma cruzi [8]): >50%
inhibition (Trypanosoma cruzi [9]): 86%
IC50 (Trypanosoma cruzi [10]): 14.2 µM
inhibition [11]: 6%

O=C(Cn1ccnc1[N+](=O)[O-])NCc1ccccc1 [BENZNIDAZOLE]
IC50 (Trypanosoma cruzi [10]): 15.8 µM

c1ccc2cc3c(NCCCn4ccnc4)nnc(NCCCn4ccnc4)c3cc2c1
IC50 (Trypanosoma cruzi [2]): 34.8 µM
inhibition (Trypanosoma cruzi [3]): 32%
IC50 (Trypanosoma cruzi [4]): 53.4 µM
inhibition (Trypanosoma cruzi [5]): 42%
inhibition [6]: 12%
Activity (Trypanosoma cruzi [12]): 44%
inhibition [7]: 2%
Activity (Trypanosoma cruzi [13]): >50%
Activity (Trypanosoma cruzi [8]): 84%
inhibition (Trypanosoma cruzi [9]): 100%
IC50 at 72 h [1]: 69.3 µM
IC50 (Trypanosoma cruzi [10]): < 0.2 µM
inhibition [11]: 18%

Clc1nnc(NCCCn2ccnc2)c2cc3ccccc3cc12
IC50 (Trypanosoma cruzi [2]): 46.9 µM
inhibition (Trypanosoma cruzi [3]): 80%
IC50 (Trypanosoma cruzi [4]): 51 µM
inhibition (Trypanosoma cruzi [5]): 93%
inhibition [6]: 22%
inhibition [7]: 7%
Activity (Trypanosoma cruzi [8]): 74%
inhibition (Trypanosoma cruzi [9]): 94%
IC50 at 72 h [1]: 146 µM
IC50 (Trypanosoma cruzi [10]): 13.7 µM
inhibition [11]: 27%

Clc1nnc(NCCc2c[nH]cn2)c2cc3ccccc3cc12
IC50 (Trypanosoma cruzi [2]): 34.6 µM
inhibition (Trypanosoma cruzi [3]): 50%
IC50 (Trypanosoma cruzi [4]): 108 µM
inhibition (Trypanosoma cruzi [5]): 91%
inhibition [6]: 0%
Activity (Trypanosoma cruzi [12]): 55%
inhibition [7]: 0%
Activity (Trypanosoma cruzi [13]): >50%
Activity (Trypanosoma cruzi [8]): 81%
inhibition (Trypanosoma cruzi [9]): 100%
IC50 at 72 h [1]: 213 µM
IC50 (Trypanosoma cruzi [10]): < 0.3 µM
inhibition [11]: 11%
